From PubChem
Compounds with a hit are over-represented: about 11% of the library has one in this group of screens.
Htt clearance – mutant huntingtin protein clearance | AID 853 | actives 0.42% (n = 47,000) | HeLa Exon1htt(103Q)mCFP, aggregate imaging; zero = plate's median compound well | inhibition, % at 1.5 µM;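 active = inhibition of aggregate fluorescence above about 70%, also judged a hit by eye on the cell image, limit read from the data, passing the limit was not always enough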;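 also: cells exposed to compound for three days before fixation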
SF1 activator – SF-1 (human) activation | CHO-K1 Gal4-SF-1 LBD luciferase reporter; % increase over DMSO SF-1-specific signal | activation, % at 10 µM | actives 1.9% (n = 65,000);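 active = activation above the mean activation of all tested compounds plus 3 SD, cut at about 50% in these data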
Target sequence (Q13285 whole entry, looked up, the tested form may be a part): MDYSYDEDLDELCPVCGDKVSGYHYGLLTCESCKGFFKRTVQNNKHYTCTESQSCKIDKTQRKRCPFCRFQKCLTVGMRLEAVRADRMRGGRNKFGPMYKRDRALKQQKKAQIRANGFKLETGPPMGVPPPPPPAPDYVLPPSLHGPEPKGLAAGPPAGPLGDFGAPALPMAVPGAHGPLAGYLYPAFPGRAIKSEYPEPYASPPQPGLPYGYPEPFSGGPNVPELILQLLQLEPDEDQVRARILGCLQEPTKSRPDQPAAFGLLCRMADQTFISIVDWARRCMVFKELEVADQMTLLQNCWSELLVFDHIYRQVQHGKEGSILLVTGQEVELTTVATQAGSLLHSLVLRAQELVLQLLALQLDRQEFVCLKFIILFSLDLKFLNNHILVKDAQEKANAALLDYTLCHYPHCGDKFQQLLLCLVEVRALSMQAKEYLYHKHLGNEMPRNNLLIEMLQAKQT
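Compound – one dose, 10 µM compound, 1% DMSO · Test system – transient Gal4-SF-1 LBD reporter, CHO-K1 · Input – 4,000 cells in each well · Read-out basis – percent activation relative to DMSO median and mock-transfected background · Replicates – single measurement per compound · Technique – steady-glow luciferase luminescence, read after 15 min reagent incubation · Timing – 20 h compound treatment, 37 °C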
M1 antagonist – antagonists of rat M1 muscarinic receptor. P08482. CHO-M1 cells, Fluo-4 calcium, ACh EC80 antagonist mode; stronger effect = lower value. B-score at 10 µM. actives 3.4% (n = 64,000);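 active = calcium fluorescence response, raw or row-and-column corrected B-score, differing from the plate sample mean either way at a set confidence level, mostly lower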
RORa activator – activates the human nuclear receptor RORA. P35398. CHO-K1 Gal4-RORA LBD luciferase reporter, luminescence; percent increase over mock-subtracted basal signal. activation, % at 10 µM. actives 1.5% (n = 65,000);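 active = activation above the mean of all tested compounds plus 3 SD, cut at about 49% in these data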;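 also: 0% = DMSO-treated RORA cells and 100% = added signal equal to DMSO minus mock-transfected cells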
D1 allo mod – allosterically modulates the human D1 dopamine receptor; P21728; HEK293 D1, CRE-luciferase, dopamine EC30 potentiation; actives deviate in either direction; B-score at 10 µM; actives 5.9% (n = 58,000); AID 641;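 active = luminescence count or its row- and column-corrected plate score outside the 99.7% band of the plate's sample wells, on either side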
M1 agonist – M1 muscarinic receptor agonism; CHO-M1 cells, Fluo-4 calcium fluorescence, agonist mode; stronger effect = higher value; B-score at 10 µM; actives 3% (n = 64,000);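 active = fluorescence rise, raw or as B-score row- and column-corrected plate score, outside the 99.7% band of its plate's samples, either direction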
D1 PAM confirm – confirmation of human D1 dopamine receptor allosteric modulators; shares compounds with D1 allo mod; HEK293 D1 CRE-luciferase, dopamine EC30 potentiation; stronger effect = higher value; luminescence at 10 µM; actives 88% (n = 2,200); AID 642;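 active = luminescence in either of two replicates above the same-plate mean plus 3 SD of the low-dose dopamine control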
D1 ag no DA – secondary test of D1 modulators: activity without dopamine. shares compounds with D1 allo mod. HEK293 D1 CRE-luciferase, luminescence, no dopamine; stronger effect = higher value. luminescence at 10 µM. actives 0.8% (n = 1,900); in the data active = luminescence above about 3900
Isoprot counter – counter-screen for D1 modulators: isoproterenol response in HEK293 cells; shares compounds with D1 allo mod; HEK293 D1 CRE-luciferase, isoproterenol EC30 counter-screen; calls only at 10 µM; actives 63% (n = 2,200); AID 647;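 active = luminescence in either replicate above plate mean of wells with a partly effective reference agonist dose plus 3 SD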;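 also: isoproterenol raises cAMP through native beta-adrenoceptor Gs so signal bypasses D1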
Numbers without * were called inactive; i = inactive; nt = no result shown; + = active, no number.

SMILES	Htt clearance	SF1 activator	M1 antagonist	RORa activator	D1 allo mod	M1 agonist	D1 PAM confirm	D1 ag no DA	Isoprot counter
CCCCn1c(O)c(C(CC)=NCCc2ccccc2)c(=O)[nH]c1=O	nt	-10.0	0.109	-20.0	6.28*	1.58	8912*	1568	+
Cc1cc(C)n2nc(SC(C)C(=O)N3CCC4(CC3)OCCO4)nc2n1 (stereo not drawn)	-42.8	-1.5	-0.0476	-14.2	nt	0.19	nt	nt	nt
CCCCn1c(O)c(C(CC)=NCc2ccc(F)cc2)c(=O)[nH]c1=O	0.0	nt	nt	nt	nt	nt	nt	nt	nt
CCCS(=O)(=O)N1CCC(C(=O)N2CCC3(CC2)OCCO3)CC1	nt	3.9	-0.325	-16.4	1.18	-0.421	nt	nt	nt
Cc1ccc(CN2CC3CC(C2)c2cccc(=O)n2C3)cc1 (stereo not drawn)	nt	-28.6	-0.00769	-4.7	3.33*	-0.897	7636	1800	i
Cn1c(O)c(C(c2ccccn2)c2c(O)n(C)c(=S)[nH]c2=O)c(=O)[nH]c1=S	7.3	nt	nt	nt	nt	nt	nt	nt	nt
C=CCn1c(O)c(C(C)=NCc2cc(OC)cc(OC)c2)c(=O)[nH]c1=O	nt	-8.9	-1.02	-7.8	3.2*	-0.0254	9872*	1756	+
CC12CN3CC(C)(CN(C1)C3c1cccs1)C2O (stereo not drawn)	-41.8	12.3	1.16	-12.9	0.155	-0.601	nt	nt	nt
C=CCn1c(O)c(C(C)=NCc2cccnc2)c(=O)[nH]c1=O	34.0	-2.1	1.61	-4.2	0.649	-0.446	nt	nt	nt
O=c1[nH]c(=O)n(CCC2=CCCCC2)c(O)c1C=NCCN1CCNCC1	-13.2	3.9	0.199	2.9	-0.734	0.542	nt	nt	nt
FC(F)(F)c1ccc2c(c1)NP(=S)(N1CCOCC1)c1nccn1-2 (stereo not drawn)	nt	-15.7	-0.959	-21.6	0.144	-0.165	nt	nt	nt
CCOC(=O)c1c(C)n(Cc2ccccc2)c2ccc(OCC(O)CN3C(=O)CNC3=O)cc12 (stereo not drawn)	-95.9	20.3	0.0103	4.7	10.1*	0.793	22384*	1552	+
CCCCn1c(O)c(C(C)=NCc2ccc(F)cc2)c(=O)[nH]c1=O	-5.0	13.2	0.536	-11.9	4*	-0.499	10964*	1708	i
CCOC(=O)CC1=C(C(=O)OCC)C2(C(=O)N1CC(=O)OC)C(C#N)=C(N)Oc1ccccc12 (stereo not drawn)	18.7	nt	nt	nt	nt	nt	nt	nt	nt
